The source of these data is the EternaBench riboswitch data.

For this series, the system named is MS2 coat protein. Briefly: apparent Kd, MS2 coat protein; higher = weaker binding; RNA-MaP array; FMN 200 µM where present. Put shortly:
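Each design was made on Illumina sequencing-chip clusters by stalled E. coli RNA polymerase and titrated with SNAP-549-labelled MS2 coat protein from 0.7 or 1.5 nM, doubling to 3 µM, in the absence and then the presence of constant ligand. The buffer was 100 mM Tris-HCl pH 7.5, 80 mM KCl, 4 mM MgCl2, BSA, DTT, yeast tRNA and Tween-20. The apparent Kd is the median of filtered per-cluster fits of binding curves, with green signal normalised to red-channel RNA signal and control-cluster median Fmax.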

The mark [1] stands for this setting: designed as: OFF switch for flavin mononucleotide, no ligand.
The mark [2] stands for this setting: ligand present: flavin mononucleotide, designed as: OFF switch for flavin mononucleotide.
The mark [3] stands for this setting: designed as: ON switch for flavin mononucleotide, no ligand.
The mark [4] stands for this setting: ligand present: flavin mononucleotide, designed as: ON switch for flavin mononucleotide.

With “UAGGAGUCAGGAUAUGCGAGAGAUUGAAGUAUGGGAUGUGAGCAGAAGGGACAUGAGGAUCACCCAUGUAUGGA”, the apparent Kd (usually the concentration giving half-maximal binding under the conditions of the assay) turned out to be 167 nM under setting [1] and 150 nM under setting [2].
For “GAUCCACAUGAGGAUCACCCAUGUGAGGAUAUGAUACUAUGUACUUCGGUACAUAGUAUCAGAAGGCACGGAUC” the same measures were 27.1 nM and 31.6 nM.
For “GAUCGUUCUGUUAGGAUAUGCUUUGGGCUUCCGCAGUAGAAGGAACAUGAGGAUCACCCAUGUCCGAUGCCGUC” the same measures were 25.6 nM and 28.1 nM.
Regarding “UUGGCAACGUAGAAGGGUGACAUGAGGAUCACCCAUGUGCCGAUAUUUCUCGAGAUAUGUCGGCCACAGGAUAUACGUGCCAUC”, the “apparent Kd” value runs as follows: under setting [3], 32.3 nM; under setting [4], 57.9 nM.
Take “ACGCCCUGAGGAUAUCUUAUCCCGUACAUGAGGAUCACCCAUGUUUUCCUCCGGGCUCCGAGAGAAGGCAGGCCCA”: the “apparent Kd” value was found to be 42.2 nM under setting [1] and 75.9 nM under setting [2].
For “GGUACCUUCACAGGAUAUGCUAUGCUUUGCGUAGCAGAAGGGUGAUACAUGAGGAUCACCCAUGUGGUGCCAGGGCGUGAGCCC”, the “apparent Kd” value reads like this: under setting [3], 283 nM; under setting [4], 278 nM.
“GGAUCGAAAGUGAGGAUAUGCUGGUCCUUGGAUCAGCAGAAGGCACAUGAGGAUCACCCAUGUGGUAACGGUCC”: the “apparent Kd” value reads like this: under setting [1], 33.8 nM; under setting [2], 172 nM.
For “CUCAUGUUAGGAUAUGCGCUCGACGUAGUGGUUGAGCUCUAGCAGAAGGAACAUGAGGAUCACCCAUGUUUGCA”, in that order: 68.5 nM and 21.3 nM.
On to “UUGUUGUAUGUAGGAUAUGCGUGUUAUUAUUAUGCAGAAGGACAUGAGGAUCACCCAUGUGUAUUAUUAUUAUAUAUUAUAUAU”, for which the “apparent Kd” value was determined as 21.5 nM under setting [1] and 19.6 nM under setting [2].
For “UUUCCGCGAGGAUAUGCGGGCUGUGCUUUUCAUUUCUUACAACAUGAGGAUCACCCAUGUAGAAGGUGCUUCUU”, in that order: 213 nM and 189 nM.
As to “CAGUACAUGUUAGGAUAUGAUUCGGUACAGCGAUCAGAAGGAACAUGAGGAUCACCCAUGUGACCCACGAUUUGCAAACUAAGA”, the “apparent Kd” value turned out to be 8.43 nM under setting [1] and 17.8 nM under setting [2].
Take “ACUCGAUUUUUGGGUAUACUAUAUGAGGAUAUCAUACAUCUAUACAUGAGGAUCACCCAUGUGACUGAGAAGGCAUAUAUAAUA”: the “apparent Kd” value runs as follows: under setting [3], 18.8 nM; under setting [4], 9.15 nM.
Consider “AGUCCACAUGAGGAUCACCCAUGUGAGGAUAUCGAUGUCCCAGGGCGGGUGCGGGACUCGAGAAGGCACUAGGU”, for which the “apparent Kd” value was determined as 34.5 nM under setting [1] and 110 nM under setting [2].
For “CCUCUACAUGAGGAUCACCCAUGUGAGGAUAUCUCGGAACAACCACUUAAGGCACUCCAGAGAAGGCACGUGUA” the same measures were 14.9 nM and 20.9 nM.
As to “GCGCAUUUAAGAUUUAUAUAAUUUUCAGAAGGUGAAUAGUCGACAUGAGGAUCACCCAUGUAAUUCAAGGAUAUGAUUUAGCGC”, the “apparent Kd” value under setting [3] amounted to 59.6 nM and the “apparent Kd” value under setting [4] worked out at 10.1 nM.
For “UGCUACUAGGGAGGAUAUGGGAAGAUACAUGAGGAUCACCCAUGUUUAAGAAUGCCGAGAGGCAACUAGAAGGCCCUAGUACCU”, in that order: 401 nM and 22.1 nM.
Regarding “ACAUGAGGAUCACCCAUGUUAUGUUGGGUACUAAAUUAUUCGUAGGAUAUCGUAGCUAGUUUGUGCGAGAAGGACGCAGUUUUU”, the “apparent Kd” value runs as follows: under setting [1], 257 nM; under setting [2], 277 nM.
For “AGGUGAAAUGUAGGAUAUGGAAAUAAAUUUUAACCAGAAGGACAUGAGGAUCACCCAUGUGAUAGAGAGUUAUUUAUAACUCCA”, in that order: 13.9 nM and 95.9 nM.
For “UUUUAGUCAGGAUAUACAUGAGGAUCACCCAUGUAAAAUUUUAAUUUAAUUUUAAGGUGUAGAAGGGACAUUAA” the same measures were 27.6 nM and 29.4 nM.
For “AGAGCCUCGUGAGGAUAUACAUGAGGAUCACCCAUGUAAAUGGAAUAACGGAGGAAACUCCGAAUGUAGAAGGCACGAGGCUCA”, in that order: 79.9 nM and 966 nM.
Regarding “CCUCAUAUUUAGGAUAUGAUGGGUUAUUAUUCGUUAGAAGGAGGUACAUGAGGAUCACCCAUGUCCCGUUUGGG”, the “apparent Kd” value turned out to be 34.2 nM under setting [1] and 32.9 nM under setting [2].
Take “UUAAUUAUACAAGGAUAUCUAUUGUUCUUUCGACUUACAUGAGGAUCACCCAUGUUAAUAUAUAUAGAGAAGGUGUAUUUUCAG”: the “apparent Kd” value was 43.3 nM under setting [3] and 25.4 nM under setting [4].
Consider “CGUAGCAAAGUGAGGAUAUCUAGAGCGAUAGCUCUAGAGAAGGCACAUGAGGAUCACCCAUGUGAUCAGCUACG”, for which the “apparent Kd” value runs as follows: under setting [1], 276 nM; under setting [2], 899 nM.
In the case of “UUAAAUCAUGUAGGAUAUGCAUGGCGAAGCUACGCAGAAGGACAUGAGGAUCACCCAUGUUAAAGCGACCGAGUUCGGUUGCAA”, the “apparent Kd” value by setting is: under setting [1], 124 nM; under setting [2], 214 nM.
For “GCGUACAUAUCAGGAUAUCAUUGUAUUGUUUUACUCAGUGUAUACAUGAGGAUCACCCAUGUUCUUGAGAAGGGAUUACUACGC” the same measures were 15.1 nM and 14.1 nM.
On to “AUUAACUACAUAGGAUAUUGAUACAUGAGGAUCACCCAUGUCACCCAUUUAUAUAUUAAUAUUGACAAGAAGGAUGUGGUUACA”, for which the “apparent Kd” value is, setting by setting: under setting [3], 13.1 nM; under setting [4], 6.13 nM.
Consider “GUGCCGAACCUAGGAUAUCUUAUCGGGUUCCGCCGUGGCUUAGCGACAUGAGGAUCACCCAUGUAAGAGAAGGAGGUGGUGGAG”, for which the “apparent Kd” value was determined as 299 nM under setting [1] and 259 nM under setting [2].
“GCAUGUUAUGUCAGGAUAUACCUAUGGAUACAUAGGUAGAAGGGACAUGAGGAUCACCCAUGUCCUAAUCAUGC”: the “apparent Kd” value under setting [1] was 13.4 nM and the “apparent Kd” value under setting [2] was 16.7 nM.
With “UCGACCGGCGCCGGUCGAACAUGAGGAUCACCCAUGUACUCCAGAAGGCCGCCCAAGAACGGAGUGGAGGAUAUGGAGGUUCUC”, the “apparent Kd” value under setting [3] was found to be 77.1 nM and the “apparent Kd” value under setting [4] came to 22.3 nM.
For “ACAAAUGGAGGAUAUACAUGAGGAUCACCCAUGUUUAUCCUACAUAUGUGAUACUCAUGUAGAAGGCCAUUUGA”, the “apparent Kd” value reads like this: under setting [1], 13.1 nM; under setting [2], 12.6 nM.
As for “UGGUACUAGGGAGGAUAUGGGAAGAUACAUGAGGAUCACCCAUGUUUAAGAAUGCCGAGAAGCAACUAGAAGGCCCUAGUACCU”, the “apparent Kd” value under setting [3] turned out to be 332 nM and the “apparent Kd” value under setting [4] was 19.5 nM.
Consider “GCCGAUUAAGUGAGGAUAUACCUAUGGAUACAUAGGUAGAAGGUACAUGAGGAUCACCCAUGUUCCUCAACGGC”, for which the “apparent Kd” value is, setting by setting: under setting [1], 10.4 nM; under setting [2], 12.7 nM.
For “CUGAGGAAAGGAUAUACAUCAAACUCCUCAUCCUCGAAAGAACAUGAGGAUCACCCAUGUAGAAGGUUCGCGGU” the same measures were 37.2 nM and 29.8 nM.
On to “GUUUCUAUAAGUUAUAAUUAACAGUCAGAAGGUGAUACUACGACAUGAGGAUCACCCAUGUAAUUCAAGGAUAUGAACUUAAUC”, for which the “apparent Kd” value was 1120 nM under setting [3] and 539 nM under setting [4].
With “CUGCUCCGUGUAGGAUAUCCGGGCAACCAAUCCGGAGAAGGACAUGAGGAUCACCCAUGUAUGUUAUUAUCACGUGAAGCGUCC”, the “apparent Kd” value under setting [1] was 23 nM and the “apparent Kd” value under setting [2] was determined as 25.3 nM.
For “CUUUUGUGAGGAUAUUAGUAUUAAAUAAAUAAAAUUACUACUGAGAAGGCACAUGAGGAUCACCCAUGUUCCUC” the same measures were 30.3 nM and 131 nM.
For “GUCAGCUCGUGAGGAUAUACAACACUGCUUCGGCAGUGUAUUAAGAUCACAUGAGGAUCACCCAUGUAGAAGGCACGAGGUGAU” the same measures were 20.5 nM and 245 nM.
Turning to “AAUAAUUAGUAAGGAUAUACUAGCGAUUAGCUUGUAGAAGGUACAGUCUUAUGUAUAACAAAUUAACAUGAGGAUCACCCAUGU”, the “apparent Kd” value worked out at 10.2 nM under setting [3] and 7.39 nM under setting [4].
For the sequence “GCGGGUAAAGCAGGAUAUCUAAUGUCACGGAAACAUGAGGAUCACCCAUGUAGAGAAGGGCUAAGUCAUACAAUUCGAAUUUGC”, the “apparent Kd” value reads like this: under setting [1], 9.04 nM; under setting [2], 8.24 nM.
As to “AAAAAACAUGAGGAUCACCCAUGUAAGGAUAUGACUUAAAUAAAGAAAGAAGAAAUAGUCAGAAGGUACAAAUA”, the “apparent Kd” value is, setting by setting: under setting [1], 45.3 nM; under setting [2], 51.1 nM.
For “UUAUUAUAUGUAGGAUAUGCAUAUUAUUAUUAUGCAGAAGGACAUGAGGAUCACCCAUGUAUAUUGUUAUUAUAUAUUAUAUAU”, in that order: 25.5 nM and 37 nM.
Consider “UCCACUGCUGAGAAGGGAUAGAUAUCGUUCUAGUCAGGAUAUCAAUACAGUGCAGCAUGAGGACAUGAGGAUCACCCAUGUAUU”, for which the “apparent Kd” value under setting [3] was 14.2 nM and the “apparent Kd” value under setting [4] was 10.9 nM.
In the case of “UUAAUUAAUUAAUUCCAGUUUACAUGAGGAUCACCCAUGUAUAAGGAUAUGCAGUGGAAUACACUGCAGAAGGUAUACAUCUGG”, the “apparent Kd” value was found to be 18.4 nM under setting [1] and 35.8 nM under setting [2].
Consider “GGAUAGGACAGAGGAUAUACGUGCUAGAGAUACUAGCAAAAUUUCCUCACAUGAGGAUCACCCAUGUAGAAGGCUGUCCUAUCG”, for which the “apparent Kd” value by setting is: under setting [1], 46 nM; under setting [2], 954 nM.
Turning to “CCUCCCUGAGGAUAUCCACCCUCAUACAUGAGGAUCACCCAUGUUCAACCCUGGGUUCCCGGAGAAGGCAGUUUUC”, the “apparent Kd” value runs as follows: under setting [1], 97.2 nM; under setting [2], 102 nM.
For “ACGGAGCUAGGAUAUACAUGAGGAUCACCCAUGUAUGAUGCGGCGCCCUUUUGCGCCUGUAGAAGGAGCACCGU”, the “apparent Kd” value turned out to be 15.9 nM under setting [1] and 16.5 nM under setting [2].
With “ACUUAGUACAAUUUAGAUCUACAUGAGGAUCACCCAUGUACUGAGGAUAUCAGCUCGAAUAGAGCUGAGAAGGCAGAAGUACUU”, the “apparent Kd” value by setting is: under setting [3], 245 nM; under setting [4], 53.5 nM.
With “AAGUAUGGAGGAUAUACAUGGAUAUACAUUCAUGUGGACCUACAUGAGGAUCACCCAUGUAGAAGGCCAUAAUA”, the “apparent Kd” value by setting is: under setting [1], 30.7 nM; under setting [2], 16.6 nM.
